Laboratory results: ChEMBL document CHEMBL2146464, “Structure-activity relationship study of nitrosopyrimidines acting as antifungal agents” (Bioorg Med Chem, 2012)
Values after ≈ are worked out from the molar mass of the structure shown. Active and inactive are the calls of the source. No cut-off for these calls is given here.

Experiments:
Candida tropicalis [1] = assay: Antifungal activity against Candida tropicalis assessed as growth inhibition at 15.6 ug/mL by microplate reader analysis; format: functional; conditions: read-out: GI
Trichophyton rubrum [2] = assay: Fungicidal activity against Trichophyton rubrum CCC 110 after 48 hrs by agar plate dilution method; format: functional; conditions: CCC 110, 48 h
Method in brief: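 Samples from each clear well of the MIC broth microdilution tray were plated onto RPMI-1640 agar buffered with MOPS. That tray had compounds twofold diluted in RPMI (pH 7.0, MOPS) from 250–0.98 µg/mL with inoculum of 1–5 × 10³ CFU/mL, incubated at 28–30 °C for dermatophytes. Plates were incubated at 30 °C and read at 48 h. MFC was taken as the lowest concentration giving total inhibition of visible growth.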

Cryptococcus neoformans [3] = assay: Antifungal activity against Cryptococcus neoformans ATCC 32264 assessed as growth inhibition at 31.25 ug/mL after 48 hrs by microplate reader analysis; format: functional; conditions: ATCC 32264, 48 h, read-out: GI
Method in brief: (§1)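 Microplate growth-inhibition assay in RPMI-1640, compound at final 250–0.98 µg/mL (DMSO ≤1%). Inoculum 1–5 × 10³ CFU/mL. Sterility and DMSO growth controls included. Percent inhibition is computed from blank-corrected OD relative to the growth control, tested in duplicate.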

Candida albicans [4] = assay: Antifungal activity against Candida albicans ATCC 10231 assessed as growth inhibition at 250 ug/mL after 24 hrs by microplate reader analysis; format: functional; conditions: ATCC 10231, 24 h, read-out: GI
Method in brief: (§2)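 96-well RPMI-1640 wells with compound at final 250–0.98 µg/mL (DMSO ≤1%). Inoculum 100 µL, 1–5 × 10³ CFU/mL, 200 µL final. Each well includes growth (DMSO, no compound) and sterility controls. % inhibition = 100 − (CTW−SCW)/(GCW−SCW) × 100, run in duplicate.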

Candida tropicalis [5] = assay: Antifungal activity against Candida tropicalis assessed as growth inhibition at 7.8 ug/mL by microplate reader analysis; format: functional; conditions: read-out: GI
Cryptococcus neoformans [6] = assay: Antifungal activity against Cryptococcus neoformans ATCC 32264 assessed as growth inhibition at 15.6 ug/mL after 48 hrs by microplate reader analysis; format: functional; conditions: ATCC 32264, 48 h, read-out: GI; method in brief: as §1
Cryptococcus neoformans [7] = assay: Antifungal activity against Cryptococcus neoformans ATCC 32264 assessed as growth inhibition at 250 ug/mL after 48 hrs by microplate reader analysis; format: functional; conditions: ATCC 32264, 48 h, read-out: GI; method in brief: as §1
Candida tropicalis [8] = assay: Antifungal activity against Candida tropicalis after 48 hrs by NCCLS broth microdilution method; format: functional; conditions: read-out: MIC100
Method in brief: (§3)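 Yeast MIC by NCCLS M27-A3 broth microdilution in RPMI-1640 buffered to pH 7.0 with MOPS. Twofold dilutions of 250–0.98 µg/mL, final DMSO ≤1%. Inoculum 1–5 × 10³ CFU/mL. Incubated at 30 °C in a moist dark chamber. Read visually at 48 h. MIC100 is the lowest concentration with no visible growth versus drug-free control.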

Candida albicans [9] = assay: Antifungal activity against Candida albicans ATCC 10231 assessed as growth inhibition at 125 ug/mL after 24 hrs by microplate reader analysis; format: functional; conditions: ATCC 10231, 24 h, read-out: GI; method in brief: as §2
[10] = Acute toxicity in bony fish assessed as mortality at 35 ug/mL after 96 hrs; conditions: actinopterygii; read-out: Activity
Method in brief: (§4)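 Guppy (Poecilia reticulata) acute static exposure: 10 fish per concentration in 2 L wide-mouthed jars holding the test solution. Compounds were added from […] to give the final concentrations. Dead fish were counted and removed every 24 h, with general condition noted; percentage mortality was scored at 96 h. Two experiments, each in triplicate.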

Cryptococcus neoformans [11] = assay: Antifungal activity against Cryptococcus neoformans ATCC 32264 after 48 hrs by microplate reader analysis; format: functional; conditions: ATCC 32264, 48 h; method in brief: as §1
Candida tropicalis [12] = assay: Antifungal activity against Candida tropicalis assessed as growth inhibition at 62.5 ug/mL by microplate reader analysis; format: functional; conditions: read-out: GI
Candida albicans [13] = assay: Antifungal activity against Candida albicans ATCC 10231 assessed as growth inhibition at 62.5 ug/mL after 24 hrs by microplate reader analysis; format: functional; conditions: ATCC 10231, 24 h, read-out: GI; method in brief: as §2
Aspergillus flavus = assay: Antifungal activity against Aspergillus flavus ATCC 9170 at 0.98 to 250 ug/mL by NCCLS broth microdilution method; format: functional, organism-based
Method in brief: (§5)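 MIC by broth microdilution per NCCLS M27-A3/M38-A2 in RPMI-1640 buffered to pH 7.0 with MOPS. Twofold dilutions from 250–0.98 µg/mL, final DMSO ≤1%. Inoculum 1–5 × 10³ CFU/mL. Incubated in a moist dark chamber, 30 °C for Aspergillus and 28–30 °C for dermatophytes. Read visually when control growth allowed. Endpoint is the lowest concentration giving total inhibition of visible growth (MIC100).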

Cryptococcus neoformans [14] = assay: Antifungal activity against Cryptococcus neoformans ATCC 32264 assessed as growth inhibition at 62.5 ug/mL after 48 hrs by microplate reader analysis; format: functional; conditions: ATCC 32264, 48 h, read-out: GI; method in brief: as §1
Candida albicans [15] = assay: Antifungal activity against Candida albicans ATCC 10231 after 48 hrs by NCCLS broth microdilution method; format: functional; conditions: ATCC 10231, 48 h, read-out: MIC100; method in brief: as §3
Trichophyton rubrum [16] = assay: Antifungal activity against Trichophyton rubrum CCC 110 by NCCLS broth microdilution method; format: functional; conditions: read-out: MIC100; method in brief: as §5
Candida tropicalis [17] = assay: Fungicidal activity against Candida tropicalis after 48 hrs by agar plate dilution method; format: functional
Method in brief: (§6)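 MFC: after the microdilution MIC, material from each clear well was plated onto RPMI-1640 agar buffered with MOPS. Plates incubated at 30 °C and read after 48 h. MFC is the lowest concentration giving total inhibition of visible growth.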

Candida albicans [18] = assay: Antifungal activity against Candida albicans ATCC 10231 after 24 hrs by microplate reader analysis; format: functional; conditions: ATCC 10231, 24 h; method in brief: as §2
Nannizzia gypsea [19] = assay: Fungicidal activity against Microsporum gypseum CCC 115 after 48 hrs by agar plate dilution method; format: functional; conditions: CCC 115, 48 h; method in brief: as §6
Candida tropicalis [20] = assay: Antifungal activity against Candida tropicalis assessed as growth inhibition at 3.9 ug/mL by microplate reader analysis; format: functional; conditions: read-out: GI
Cryptococcus neoformans [21] = assay: Antifungal activity against Cryptococcus neoformans ATCC 32264 assessed as growth inhibition at 3.9 ug/mL after 48 hrs by microplate reader analysis; format: functional; conditions: ATCC 32264, 48 h, read-out: GI; method in brief: as §1
[22] = Acute toxicity in bony fish assessed as mortality at 5 ug/mL after 96 hrs; conditions: actinopterygii; read-out: Activity; method in brief: as §4
[23] = test system: Trichophyton mentagrophytes; assay: Fungicidal activity against Trichophyton mentagrophytes ATCC 9972 after 48 hrs by agar plate dilution method; format: functional; conditions: ATCC 9972, 48 h; method in brief: as §6
Candida tropicalis [24] = assay: Antifungal activity against Candida tropicalis assessed as growth inhibition at 250 ug/mL by microplate reader analysis; format: functional; conditions: read-out: GI
Candida albicans [25] = assay: Antifungal activity against Candida albicans ATCC 10231 assessed as growth inhibition at 15.6 ug/mL after 24 hrs by microplate reader analysis; format: functional; conditions: ATCC 10231, 24 h, read-out: GI; method in brief: as §2
[26] = test system: Trichophyton mentagrophytes; assay: Antifungal activity against Trichophyton mentagrophytes ATCC 9972 by NCCLS broth microdilution method; format: functional; conditions: read-out: MIC100; method in brief: as §5
Cryptococcus neoformans [27] = assay: Antifungal activity against Cryptococcus neoformans ATCC 32264 after 48 hrs by NCCLS broth microdilution method; format: functional; conditions: ATCC 32264, 48 h, read-out: MIC100; method in brief: as §3
Cryptococcus neoformans [28] = assay: Antifungal activity against Cryptococcus neoformans ATCC 32264 assessed as growth inhibition at 125 ug/mL after 48 hrs by microplate reader analysis; format: functional; conditions: ATCC 32264, 48 h, read-out: GI; method in brief: as §1
Candida tropicalis [29] = assay: Antifungal activity against Candida tropicalis assessed as growth inhibition at 31.25 ug/mL by microplate reader analysis; format: functional; conditions: read-out: GI
Aspergillus fumigatus = assay: Antifungal activity against Aspergillus fumigatus ATCC 26934 at 0.98 to 250 ug/mL by NCCLS broth microdilution method; format: functional, organism-based; method in brief: as §5
Cryptococcus neoformans [30] = assay: Fungicidal activity against Cryptococcus neoformans ATCC 32264 after 48 hrs by agar plate dilution method; format: functional; conditions: ATCC 32264, 48 h; method in brief: as §6
Candida albicans [31] = assay: Antifungal activity against Candida albicans ATCC 10231 assessed as growth inhibition at 7.8 ug/mL after 24 hrs by microplate reader analysis; format: functional; conditions: ATCC 10231, 24 h, read-out: GI; method in brief: as §2
Aspergillus niger = assay: Antifungal activity against Aspergillus niger ATCC 9029 at 0.98 to 250 ug/mL by NCCLS broth microdilution method; format: functional, organism-based; method in brief: as §5
Candida albicans [32] = assay: Antifungal activity against Candida albicans ATCC 10231 assessed as growth inhibition at 31.25 ug/mL after 24 hrs by microplate reader analysis; format: functional; conditions: ATCC 10231, 24 h, read-out: GI; method in brief: as §2
Candida albicans [33] = assay: Antifungal activity against Candida albicans ATCC 10231 assessed as growth inhibition at 3.9 ug/mL after 24 hrs by microplate reader analysis; format: functional; conditions: ATCC 10231, 24 h, read-out: GI; method in brief: as §2
Candida albicans [34] = assay: Fungicidal activity against Candida albicans ATCC 10231 after 48 hrs by agar plate dilution method; format: functional; conditions: ATCC 10231, 48 h; method in brief: as §6
Candida tropicalis [35] = assay: Antifungal activity against Candida tropicalis assessed as growth inhibition at 125 ug/mL by microplate reader analysis; format: functional; conditions: read-out: GI
Candida tropicalis [36] = assay: Antifungal activity against Candida tropicalis by microplate reader analysis; format: functional
Cryptococcus neoformans [37] = assay: Antifungal activity against Cryptococcus neoformans ATCC 32264 assessed as growth inhibition at 7.8 ug/mL after 48 hrs by microplate reader analysis; format: functional; conditions: ATCC 32264, 48 h, read-out: GI; method in brief: as §1
Nannizzia gypsea [38] = assay: Antifungal activity against Microsporum gypseum CCC 115 by NCCLS broth microdilution method; format: functional; conditions: read-out: MIC100; method in brief: as §5

COc1nc(N)c(N=O)c(Nc2ccccc2)n1
inhibition of growth at 15.6 µg/mL (Candida tropicalis [1]): 88.2% | MFC (Trichophyton rubrum [2]): 250 µg/mL (≈ 1020 µM) | inhibition of growth at 31.25 µg/mL (Cryptococcus neoformans [3]): 100% | inhibition of growth at 250 µg/mL (Candida albicans [4]): 100% | inhibition of growth at 7.8 µg/mL (Candida tropicalis [5]): 87.2% | inhibition of growth at 15.6 µg/mL (Cryptococcus neoformans [6]): 100% | inhibition of growth at 250 µg/mL (Cryptococcus neoformans [7]): 100% | MIC (Candida tropicalis [8]): 31.2 µg/mL (≈ 127 µM) | inhibition of growth at 125 µg/mL (Candida albicans [9]): 100% | mortality at 96 h, 35 ug/mL [10]: 0% | MIC50 (Cryptococcus neoformans [11]): 1.95 µg/mL (≈ 7.95 µM) | inhibition of growth at 62.5 µg/mL (Candida tropicalis [12]): 100% | inhibition of growth at 62.5 µg/mL (Candida albicans [13]): 100% | Activity (Aspergillus flavus): inactive | inhibition of growth at 62.5 µg/mL (Cryptococcus neoformans [14]): 100% | MIC (Candida albicans [15]): 31.2 µg/mL (≈ 127 µM) | MIC (Trichophyton rubrum [16]): 125 µg/mL (≈ 510 µM) | MFC (Candida tropicalis [17]): 31.2 µg/mL (≈ 127 µM) | MIC50 (Candida albicans [18]): 7.8 µg/mL (≈ 31.8 µM) | MFC (Nannizzia gypsea [19]): 62.5 µg/mL (≈ 255 µM) | inhibition of growth at 3.9 µg/mL (Candida tropicalis [20]): 4.1% | inhibition of growth at 3.9 µg/mL (Cryptococcus neoformans [21]): 76.2% | mortality at 96 h, 5 ug/mL [22]: 0% | MFC [23]: 250 µg/mL (≈ 1020 µM) | inhibition of growth at 250 µg/mL (Candida tropicalis [24]): 100% | inhibition of growth at 15.6 µg/mL (Candida albicans [25]): 98.1% | MIC [26]: 125 µg/mL (≈ 510 µM) | MIC (Cryptococcus neoformans [27]): 15.6 µg/mL (≈ 63.6 µM) | inhibition of growth at 125 µg/mL (Cryptococcus neoformans [28]): 100% | inhibition of growth at 31.25 µg/mL (Candida tropicalis [29]): 100% | Activity (Aspergillus fumigatus): inactive | MFC (Cryptococcus neoformans [30]): 62.5 µg/mL (≈ 255 µM) | inhibition of growth at 7.8 µg/mL (Candida albicans [31]): 85% | Activity (Aspergillus niger): inactive | inhibition of growth at 31.25 µg/mL (Candida albicans [32]): 100% | inhibition of growth at 3.9 µg/mL (Candida albicans [33]): 4.7% | MFC (Candida albicans [34]): 31.2 µg/mL (≈ 127 µM) | inhibition of growth at 125 µg/mL (Candida tropicalis [35]): 100% | MIC50 (Candida tropicalis [36]): 7.8 µg/mL (≈ 31.8 µM) | inhibition of growth at 7.8 µg/mL (Cryptococcus neoformans [37]): 91.2% | MIC (Nannizzia gypsea [38]): 62.5 µg/mL (≈ 255 µM)
